Bioassay records as filed in PubChem.
OX1R antag-1: antagonists of human orexin 1 receptor | O43613 | AID 434989 | CHO/OX1R cells, Fluo-8 calcium fluorescence, orexin A | inhibition, % at 5 µM | 330,000 compounds, 0.43% hits;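 active = inhibition above its plate's threshold, mean inhibition of all tested compounds on the plate plus 3 SD, cut at about 37% in these data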
Target sequence (O43613 whole entry, looked up): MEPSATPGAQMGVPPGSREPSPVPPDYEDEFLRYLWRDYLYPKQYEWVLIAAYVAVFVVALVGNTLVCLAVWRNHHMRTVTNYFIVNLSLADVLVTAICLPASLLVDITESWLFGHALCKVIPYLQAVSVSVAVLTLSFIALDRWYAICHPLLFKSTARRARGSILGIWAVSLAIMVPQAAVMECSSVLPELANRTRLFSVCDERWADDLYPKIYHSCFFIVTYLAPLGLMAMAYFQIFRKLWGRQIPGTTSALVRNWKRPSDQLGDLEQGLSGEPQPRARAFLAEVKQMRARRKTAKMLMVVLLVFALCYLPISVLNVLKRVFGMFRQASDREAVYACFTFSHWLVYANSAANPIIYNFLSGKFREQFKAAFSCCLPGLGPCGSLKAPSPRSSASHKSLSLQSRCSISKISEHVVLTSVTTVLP
TAAR1 antagonist: antagonists of human TAAR1 | CHO RD-HGA16 TAAR1, Fluo-8 calcium fluorescence, antagonist | 360,000 compounds, 1.5% hits | inhibition, % at 3 µM | AID 624466 | Q96RJ0;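 active = inhibition above a per-plate cutoff, the mean inhibition of test compounds on that plate plus 3 SD, cut at about 49% in these data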
Target sequence (Q96RJ0 whole entry, looked up): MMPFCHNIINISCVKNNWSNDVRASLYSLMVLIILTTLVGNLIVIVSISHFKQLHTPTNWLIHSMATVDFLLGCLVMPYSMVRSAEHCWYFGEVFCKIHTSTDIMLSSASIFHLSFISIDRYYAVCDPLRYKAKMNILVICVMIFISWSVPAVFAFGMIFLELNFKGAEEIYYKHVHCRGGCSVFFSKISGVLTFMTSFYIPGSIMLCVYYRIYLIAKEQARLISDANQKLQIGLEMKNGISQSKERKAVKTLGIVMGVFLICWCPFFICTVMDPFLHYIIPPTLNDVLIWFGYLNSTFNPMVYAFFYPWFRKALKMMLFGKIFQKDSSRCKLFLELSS
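Test system – hTAAR1-expressing CHO RD-HGA16 cells, Gα16-coupled · Reagent – β-PEA at EC80 concentration, post-compound challenge · Compound dosing – 3 µM, single point · Timing – 140 s kinetic read after compound, 140 s after agonist · Detection – Fluo-8 intracellular calcium dye fluorescence, real-time kinetic reads · Control set – DMSO and EC80 PEA controls · Repeats – n of 1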
GPR7 antag: antagonists of human GPR7 (neuropeptides B/W receptor 1); inhibition, % at 4.4 µM; P48145; 290,000 compounds, 1.1% hits; GPR7-expressing cells, fluorescence antagonist assay; in the data active = inhibition above about 16%, passing the limit was not always enough;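 note: cells stimulated with the agonist NPW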
OX1R antag-2: blocks the human orexin 1 receptor. OX1R-expressing cells, FRET antagonist read-out. 330,000 compounds, 1.8% hits. AID 485270. inhibition, % at 6.6 µM; in the data active = inhibition mostly above about 38%, no sharp cut-off; inactive = mostly below about 40%
CHO parental Ca: counter-screen: ATP calcium response change in parental CHO cells | 330,000 compounds, 0.63% hits | inhibition, % at 5.6 µM | parental CHO-K1, ATP-induced calcium, Fluo-8 fluorescence;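 active = inhibition above that plate's mean sample inhibition plus 3 SD, cut at about 26% in these data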
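Test system: parental CHO cells; detection: calcium-sensitive Fluo-8 fluorescence; evaluation: percent inhibition of calcium signal; also added: ATP as calcium-mobilizing challenge; repeats: one well per compound; control set: ATP-challenged DMSO wells low, unchallenged DMSO wells high; compound: single nominal dose of 5.6 µM per compound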
TAAR1 ag: agonists of human TAAR1; Q96RJ0; CHO RD-HGA16 TAAR1, Fluo-8 calcium fluorescence; vehicle wells 0%, saturating PEA agonist 100%; activation, % at 3 µM; 360,000 compounds, 0.99% hits; AID 624467;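 active = activation above the mean activation of all test compounds in the run plus 3 SD, cut at about 38% in these data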
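Test system: RD-HGA16 (CHO) cells co-expressing Gα16 and hTAAR1 / Benchmarks: DMSO vehicle as 0%, PEA at EC100 as 100% / Repeats: no replicates (n 1) / Measure: % activation from peak over basal fluorescence ratio, DMSO-to-PEA scaled / Timing: 17-24 h plating, Fluo-8 75 min 37 °C, 30 min RT / Technique: kinetic Fluo-8 calcium fluorescence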
TAAR1 ag conf: confirmation of human TAAR1 agonists; shares compounds with TAAR1 ag; CHO RD-HGA16 TAAR1, Fluo-8 calcium fluorescence; scaled: DMSO 0%, maximal phenethylamine 100%; activation, % at 3 µM; 2,400 compounds, 82% hits; AID 651783;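 active = activation above a cutoff set at the run's mean compound activation plus 3 SD, cut at about 39% in these data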
Ga16 ag counter: nonselective agonism, TAAR1 counter-screen; shares compounds with TAAR1 ag; CHO-Ga16 parental, Fluo-8 calcium fluorescence; normalized to maximal ATP response, DMSO zero; activation, % at 3 µM; 2,400 compounds, 50% hits;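 active = activation above the run cutoff, the mean activation over all tested wells plus 3 SD, cut at about 12% in these data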
TAAR1 desensitize: TAAR1 response desensitization, agonist counter-screen | inhibition, % at 3 µM | 2,400 compounds, 46% hits | CHO RD-HGA16 hTAAR1, Fluo-8 calcium, beta-PEA response inhibition | shares compounds with TAAR1 ag | AID 651951;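 active = inhibition above the run cutoff, the mean inhibition of all test compounds plus 3 SD, cut at about 49% in these data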;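 note: beta-PEA stimulus applied at its EC80; loss of beta-PEA calcium signal after compound pretreatment read as receptor desensitization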
Ga16 nonsel ant: nonselective Ga16 antagonist in TAAR1 agonist counter-screen; shares compounds with TAAR1 ag; CHO-Ga16 ATP-induced calcium, Fluo-8 fluorescence; inhibition, % at 3 µM; 2,400 compounds, 39% hits; AID 651952;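 active = inhibition above the plate's mean compound inhibition plus 3 SD, computed per plate, cut at about 22% in these data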
Each line names hits and unclear results; the compound was inactive in the other large screens (follow-up assays come after a bar, where shown). Only some compounds are listed: those with a hit (about 4.6% of all), similar ones and a draw of the others.

CCOC(=O)c1ccc(NS(=O)(=O)c2cn(C)cn2)cc1	none
COc1ccc(NC(=O)CSc2nc3ccncc3[nH]2)c(OC)c1	none
c1ccc2c(c1)CCN(c1nc3cc4c(cc3s1)OCCO4)C2	TAAR1 ag 56 | TAAR1 ag conf 81 | Ga16 ag counter inactive | TAAR1 desensitize inactive | Ga16 nonsel ant inactive
Cc1ccccc1C(=O)N[C@H](C(=O)N1CCC[C@H]1C(=O)NCCc1ccccc1Cl)c1ccccc1	TAAR1 ag 53.3 (no result: OX1R antag-1, GPR7 antag, OX1R antag-2, CHO parental Ca) | TAAR1 ag conf 75.0 | Ga16 ag counter inactive | TAAR1 desensitize 79.2 | Ga16 nonsel ant inactive
COc1ccc(NC(=O)COc2ccccc2)cc1NC(=O)c1ccco1	none
Cc1nnc(NC(=O)c2sc3ccccc3c2Cl)s1	none
Cc1cc(NC(=O)Cn2cnc3sccc3c2=O)no1	none (no result: GPR7 antag)
O=C(NC1CCCCC1)C1CCCN(S(=O)(=O)c2cccc3cccnc23)C1 (stereo not given)	none
Cn1c(=O)c(=O)n(C)c2cc(S(=O)(=O)NCCOc3ccccc3Cl)ccc21	none
Cn1c(N/N=C/c2cccs2)cc(=O)n(C)c1=O	TAAR1 ag 45.3 | TAAR1 ag conf 62.0 | Ga16 ag counter inactive | TAAR1 desensitize inactive | Ga16 nonsel ant inactive
COc1ccc(NC(=O)CSc2ccc3c4c(cccc24)C(=O)c2ccccc2-3)cc1	none
O=C(NC(=S)NNC(=O)c1ccccc1O)c1ccccc1	TAAR1 ag 66 | TAAR1 ag conf 76 | Ga16 ag counter 66 | TAAR1 desensitize inactive | Ga16 nonsel ant inactive
Fc1ccc(Nc2nc(NCc3ccco3)c3ccccc3n2)cc1	TAAR1 ag 70 | TAAR1 ag conf 40 | Ga16 ag counter 23 | TAAR1 desensitize 49 | Ga16 nonsel ant 39
Cc1ccc(N2C(N)=C(C#N)C(c3cccs3)C3=C2CC(C)(C)CC3=O)cc1 (stereo not given)	TAAR1 ag 45 | TAAR1 ag conf 39 | Ga16 ag counter 12 | TAAR1 desensitize inactive | Ga16 nonsel ant inactive
Cc1ccc(CONC(=O)c2cccc([N+](=O)[O-])c2)cc1	none (no result: GPR7 antag)
COc1ccc(S(=O)(=O)N2CCN(c3cnccn3)CC2)cc1OC	none (no result: GPR7 antag)
O=C(NCc1cccs1)c1cc(-c2ccccc2)on1	TAAR1 ag 57.1 | TAAR1 ag conf inactive | Ga16 ag counter 19.4 | TAAR1 desensitize inactive | Ga16 nonsel ant 22.6
O=C(CN1C(=O)S/C(=C/c2ccncc2)C1=O)N1CCOCC1	none
CC(C)(CNC(=O)c1ccc(S(=O)(=O)Nc2ccc(Cl)cc2)cc1)N1CCOCC1	TAAR1 ag 65.4 (no result: GPR7 antag) | TAAR1 ag conf 45.4 | Ga16 ag counter 19.1 | TAAR1 desensitize inactive | Ga16 nonsel ant 23.0
Cc1ccc(N/N=C(\C#N)C(=N)N2CCCCC2)cc1	none
CC[n+]1ccccc1/C=C/c1ccc(N(C)C)cc1	none (no result: OX1R antag-1, OX1R antag-2, CHO parental Ca)
O=C(COC(=O)c1ccc(-c2ccccc2)cc1)Nc1ccccc1-c1ccccc1	none
Cc1cccc(C(=O)NC(=S)NNC(=O)COc2ccc(Cl)cc2)c1	TAAR1 antagonist 53, TAAR1 ag 99 (no result: OX1R antag-1, OX1R antag-2, CHO parental Ca) | TAAR1 ag conf 104 | Ga16 ag counter 84 | TAAR1 desensitize 76 | Ga16 nonsel ant 53
CC(C)c1ccc(N2C(=O)[C@@H]3Cc4ccccc4CN3C2=O)cc1	TAAR1 antagonist 82, CHO parental Ca 45, TAAR1 ag 84 | TAAR1 ag conf 77 | Ga16 ag counter 46 | TAAR1 desensitize 64 | Ga16 nonsel ant 47
Cc1cc(Nc2ccc(Cl)cc2)nc(NCc2ccccc2)n1	TAAR1 ag 55 | TAAR1 ag conf 81 | Ga16 ag counter 35 | TAAR1 desensitize 53 | Ga16 nonsel ant 29
CC(=O)Nc1ccc2c(=O)n(-c3ccccc3)sc2c1	TAAR1 antagonist 69, TAAR1 ag 83 (no result: OX1R antag-1, GPR7 antag, OX1R antag-2, CHO parental Ca) | TAAR1 ag conf 131 | Ga16 ag counter 51 | TAAR1 desensitize 102 | Ga16 nonsel ant 52
CCOC(=O)c1sc2c(c1C)C(c1cccs1)C1=C(CCCC1=O)N2 (stereo not given)	TAAR1 ag 68 | TAAR1 ag conf 46 | Ga16 ag counter 16 | TAAR1 desensitize inactive | Ga16 nonsel ant inactive
COc1ccc(O)c(C(=O)CC(=O)c2ccccc2)c1	none (no result: TAAR1 antagonist, TAAR1 ag)
CC(Cc1ccccn1)NC(=O)CCc1nnc(C2CCCCC2)o1 (stereo not given)	none
O=C(COc1coc(CN2CCc3ccccc3C2)cc1=O)N1CCOCC1	none (no result: GPR7 antag)
S=C(NCCc1ccccc1)N1CCn2cccc2C1c1cccnc1 (stereo not given)	TAAR1 ag 57 | TAAR1 ag conf 62 | Ga16 ag counter inactive | TAAR1 desensitize inactive | Ga16 nonsel ant 27
COc1ccc(NC(=O)CSc2nnc(-c3ccccn3)n2N)cc1Cl	TAAR1 ag 44 | TAAR1 ag conf 61 | Ga16 ag counter inactive | TAAR1 desensitize inactive | Ga16 nonsel ant inactive
N/C(Cc1cccc2ccccc12)=N\OC(=O)c1ccc2c(c1)OCO2	TAAR1 antagonist 49, TAAR1 ag 74 | TAAR1 ag conf inactive | Ga16 ag counter inactive | TAAR1 desensitize inactive | Ga16 nonsel ant inactive
O=C(COC(=O)CNC(=O)c1ccccc1)NC(=O)NC1CCCCC1	none (no result: GPR7 antag)
CCn1c(SCc2nc3ccccc3c(=O)[nH]2)nnc1C(C)NC(=O)c1ccccc1F (stereo not given)	none
Cc1ccc(OCCNC(=O)Cc2ccc(F)cc2)cc1	none
